From ChEMBL document CHEMBL4765233, “From Lead to Drug Candidate: Optimization of 3-(Phenylethynyl)-1H-pyrazolo[3,4-d]pyrimidin-4-amine Derivatives as Agents for the Treatment of Triple Negative Breast Cancer” (J Med Chem, 2016)

Key:
MDA-MB-231 [1] = assay: Antiproliferative activity against human MDA-MB-231 cells assessed as reduction in cell viability incubated for 72 hrs by MTT assay; type: functional, cell-based; conditions: MDA-MB-231, 72 h
Method in brief: (§1)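 MTT viability assay. ATCC cell lines were grown in designated medium with 10% FBS at 37 °C, 5% CO2. Cells seeded at 1500−30000 per well and incubated 24 h, then exposed to compound (0−10 μg/mL) for 72 h. MTT added for 2−4 h. Formazan dissolved in DMSO (adherent) or acidified SDS overnight (suspension), absorbance read at 570 nm. Triplicates; IC50 calculated.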

MDA-MB-435 = assay: Antiproliferative activity against human MDA-MB-435 cells assessed as reduction in cell viability incubated for 72 hrs by MTT assay; type: functional, cell-based; conditions: MDA-MB-435, 72 h; method in brief: as §1
HepG2 = assay: Antiproliferative activity against human HepG2 cells assessed as reduction in cell viability incubated for 72 hrs by MTT assay; type: ADME, cell-based; conditions: HepG2, 72 h
MDA-MB-231 [2] = assay: Antitumor activity against human MDA-MB-231 cells xenografted in SCID mouse assessed as tumor growth inhibition at 40 mg/kg, po qd for 21 days and measured every 3 days; type: functional; conditions: MDA-MB-231, po, 504 h, time 21 day
Method in brief: (§2)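 SCID mice (5−6 weeks) injected subcutaneously with 100 μL of cells at 5 × 10^7/mL. At 150−200 mm3 mice randomized, 6 per group. Oral compounds given in water with 25% PEG400 plus 5% DMSO; paclitaxel given 10 mg/kg/week iv. Tumor volume a×b²/2 and body weight measured every 3 days. Inhibition rate (c−d)/c×100% against vehicle control.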

[3] = Toxicity in SCID mouse xenografted with MDA-MB-231 cells assessed as change in body weight at 40 mg/kg, po qd for 21 days and measured every 3 days; type: organism-based; conditions: in vivo, 504 h, dose 40 mg/kg/day, time 21 day
Method in brief: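 Exponential-phase cells washed and injected subcutaneously (5 × 10^6 cells in 100 μL) into 5–6-week SCID mice. At 150–200 mm3, mice randomised to groups of 6. Oral dosing daily in water with 25% PEG400 and 5% DMSO; paclitaxel 10 mg/kg weekly by tail vein. Body weight measured every 3 days and side effects checked daily.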

[4] = Toxicity in SCID mouse xenografted with MDA-MB-231 cells assessed as animal death at 40 mg/kg, po qd for 21 days; type: organism-based; conditions: in vivo, dose 40 mg/kg/day, time 21 day, read-out: Activity
Method in brief: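 SCID mice aged 5–6 weeks were injected subcutaneously with 100 μL of MDA-MB-231 cells resuspended at 5 × 10^7 per mL. When tumours reached 150–200 mm3, mice were randomised into groups of 3 or 6. Dosing was oral and daily, in sterile water with 25% PEG400 plus 5% DMSO. Side effects were checked daily and body weight every 3 days.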

MDA-MB-231 [5] = assay: Antitumor activity against human MDA-MB-231 cells xenografted in SCID mouse assessed as tumor growth inhibition at 40 mg/kg, po qd for 15 days and measured every 3 days; type: functional; conditions: MDA-MB-231, po, 360 h, time 15 day; method in brief: as §2
[6] = Toxicity in SCID mouse xenografted with MDA-MB-231 cells assessed as change in body weight at 40 mg/kg, po qd for 15 days and measured every 3 days; type: organism-based; conditions: in vivo, 360 h, dose 40 mg/kg/day, time 15 day
[7] = Toxicity in SCID mouse xenografted with MDA-MB-231 cells assessed as animal death at 40 mg/kg, po qd for 15 days; type: organism-based; conditions: in vivo, dose 40 mg/kg/day, time 15 day, read-out: Activity
[8] = biological target: Voltage-gated inwardly rectifying potassium channel KCNH2 (Homo sapiens, UniProt Q12809); assay: Inhibition of human ERG expressed in CHO cells at -80 mV holding potential by automated Qpatch electrophysiological assay
Sequence of Voltage-gated inwardly rectifying potassium channel KCNH2 (Q12809 whole entry): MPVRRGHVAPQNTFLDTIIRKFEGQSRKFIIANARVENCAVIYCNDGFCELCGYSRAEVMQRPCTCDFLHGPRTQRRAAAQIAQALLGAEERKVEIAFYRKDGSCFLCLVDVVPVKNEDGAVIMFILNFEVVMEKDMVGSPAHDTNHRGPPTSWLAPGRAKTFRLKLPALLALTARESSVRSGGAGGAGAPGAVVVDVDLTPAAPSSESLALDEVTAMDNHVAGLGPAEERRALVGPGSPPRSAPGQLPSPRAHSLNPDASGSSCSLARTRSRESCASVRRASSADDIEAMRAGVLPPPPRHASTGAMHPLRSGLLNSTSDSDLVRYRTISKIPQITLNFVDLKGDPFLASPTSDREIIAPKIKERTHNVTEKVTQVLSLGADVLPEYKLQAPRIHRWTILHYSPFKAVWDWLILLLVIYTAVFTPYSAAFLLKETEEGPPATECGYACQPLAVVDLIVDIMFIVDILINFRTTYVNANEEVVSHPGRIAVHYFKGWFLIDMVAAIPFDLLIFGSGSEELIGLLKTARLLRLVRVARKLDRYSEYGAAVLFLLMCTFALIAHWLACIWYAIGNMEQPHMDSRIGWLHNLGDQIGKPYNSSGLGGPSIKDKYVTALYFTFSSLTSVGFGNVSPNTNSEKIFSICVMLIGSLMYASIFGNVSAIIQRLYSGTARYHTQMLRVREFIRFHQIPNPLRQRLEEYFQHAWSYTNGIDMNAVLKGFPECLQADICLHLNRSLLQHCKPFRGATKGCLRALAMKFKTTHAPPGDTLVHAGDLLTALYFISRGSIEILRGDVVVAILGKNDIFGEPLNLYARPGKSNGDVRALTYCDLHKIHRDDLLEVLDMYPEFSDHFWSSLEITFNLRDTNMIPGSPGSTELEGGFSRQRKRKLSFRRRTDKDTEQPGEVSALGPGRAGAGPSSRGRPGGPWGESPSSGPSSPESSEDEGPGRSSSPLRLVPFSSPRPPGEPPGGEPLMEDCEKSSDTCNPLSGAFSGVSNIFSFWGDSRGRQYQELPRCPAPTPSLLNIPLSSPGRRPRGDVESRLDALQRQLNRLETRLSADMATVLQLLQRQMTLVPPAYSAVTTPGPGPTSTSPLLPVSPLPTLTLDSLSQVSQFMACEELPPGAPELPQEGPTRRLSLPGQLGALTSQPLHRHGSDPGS

[9] = Toxicity in SCID mouse xenografted with MDA-MB-231 cells assessed as change in body weight at 20 mg/kg, po qd for 15 days and measured every 3 days; type: organism-based; conditions: in vivo, 360 h, dose 20 mg/kg/day, time 15 day
MDA-MB-231 [10] = assay: Antitumor activity against human MDA-MB-231 cells xenografted in SCID mouse assessed as tumor growth inhibition at 20 mg/kg, po qd for 15 days and measured every 3 days; conditions: MDA-MB-231, po, 360 h, read-out: INH
[11] = Toxicity in SCID mouse xenografted with MDA-MB-231 cells assessed as animal death at 20 mg/kg, po qd for 15 days; type: organism-based; conditions: in vivo, dose 20 mg/kg/day, time 15 day, read-out: Activity
[12] = Acute toxicity in Sprague-Dawley rat assessed as histopathological changes in heart at 100 mg/kg, po administered as single dose measured after 24 hrs by H and E staining based light microscope analysis; type: organism-based; conditions: in vivo
Method in brief: (§3)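 Sprague-Dawley rats received a single oral dose of 100 mg/kg in sterile water with 25% (v/v) PEG400 plus 5% DMSO. Organs were examined by histology and immunohistochemistry for pathological changes. Behaviour and side effects were checked daily.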

[13] = Acute toxicity in Sprague-Dawley rat assessed as histopathological changes in liver at 100 mg/kg, po administered as single dose measured after 24 hrs by H and E staining based light microscope analysis; type: organism-based; conditions: in vivo; method in brief: as §3
[14] = Acute toxicity in Sprague-Dawley rat assessed as histopathological changes in spleen at 100 mg/kg, po administered as single dose measured after 24 hrs by H and E staining based light microscope analysis; type: organism-based; conditions: in vivo; method in brief: as §3
[15] = Acute toxicity in Sprague-Dawley rat assessed as histopathological changes in lungs at 100 mg/kg, po administered as single dose measured after 24 hrs by H and E staining based light microscope analysis; type: organism-based; conditions: in vivo; method in brief: as §3
[16] = Acute toxicity in Sprague-Dawley rat assessed as histopathological changes in kidney at 100 mg/kg, po administered as single dose measured after 24 hrs by H and E staining based light microscope analysis; type: organism-based; conditions: in vivo; method in brief: as §3
[17] = Half-life in Sprague-Dawley rat at 10 mg/kg, po administered via gavage by LC-MS analysis; type: ADME, organism-based; conditions: in vivo
[18] = AUC (0 to t) in Sprague-Dawley rat at 10 mg/kg, po administered via gavage by LC-MS analysis; type: ADME, organism-based; design: dose 10 mg/kg; conditions: in vivo
[19] = AUC (0 to infinity) in Sprague-Dawley rat at 10 mg/kg, po administered via gavage by LC-MS analysis; type: ADME, organism-based; design: time infinity, route oral, dose 10 mg/kg; conditions: in vivo
[20] = Tmax in Sprague-Dawley rat at 10 mg/kg, po administered via gavage by LC-MS analysis; type: ADME, organism-based; conditions: in vivo
[21] = Cmax in Sprague-Dawley rat at 10 mg/kg, po administered via gavage by LC-MS analysis; type: ADME, organism-based; design: route oral, dose 10 mg/kg; conditions: in vivo

| Compound | IC50 (MDA-MB-231 [1]) [µM] | IC50 (MDA-MB-435) [µM] | IC50 (HepG2) [µM] | mortality at 504 h [4] [%] | inhibition in vivo at 40 mg/kg/day (MDA-MB-231 [5]) [%] | Activity [6] [%] | mortality at 360 h [7] [%] | IC50 [8] [µM] | also measured |
| --- | --- | --- | --- | --- | --- | --- | --- | --- | --- |
| Cc1ccc(NC(=O)c2ccc(C)c(C(F)(F)F)c2)cc1C#Cc1nn(C2CCN(C)CC2)c2ncnc(N)c12 | 0.044 | 0.04 | > 10 | 0 | – | – | – | – | inhibition in vivo at 40 mg/kg/day (MDA-MB-231 [2]): 69.8%; Activity [3]: -4.5% |
| Cc1ccc(NC(=O)c2ccc(Cl)c(C(F)(F)F)c2)cc1C#Cc1nn([C@H]2CC[C@H](O)CC2)c2ncnc(N)c12 | 0.016 | 0.037 | > 10 | – | 96.1 | -13.4 | 0 | > 30 | – |
| Cc1ccc(NC(=O)c2ccc(Cl)cc2)cc1C#Cc1nn(C2CCN(C)CC2)c2ncnc(N)c12 | 0.033 | 0.111 | 7.6 | 0 | – | – | – | – | inhibition in vivo at 40 mg/kg/day (MDA-MB-231 [2]): 90.1%; Activity [3]: -16% |
| Cc1ccc(NC(=O)c2ccc(C)c(C(F)(F)F)c2)cc1C#Cc1nn(C[C@H](C)CO)c2ncnc(N)c12 | 0.043 | 0.061 | > 10 | – | 97.1 | -11.3 | 0 | > 30 | – |
| Cc1ccc(NC(=O)c2ccc(Cl)c(C(F)(F)F)c2)cc1C#Cc1nn(C2CCN(C)CC2)c2ncnc(N)c12 | 0.031 | 0.027 | > 10 | 0 | – | – | – | – | inhibition in vivo at 40 mg/kg/day (MDA-MB-231 [2]): 70.5%; Activity [3]: -6.7% |
| Cc1ccc(NC(=O)c2cccc(C(F)(F)F)c2)cc1C#Cc1nn([C@H]2CC[C@@H](O)CC2)c2ncnc(N)c12 | – | – | 7.9 | – | – | – | – | – | Activity [9]: -2%; inhibition in vivo at 20 mg/kg/day (MDA-MB-231 [10]): 70.2%; mortality at 360 h [11]: 0% |
| Cc1ccc(NC(=O)c2cccc(C(F)(F)F)c2)cc1C#Cc1nn(C[C@@H](C)CO)c2ncnc(N)c12 | 0.017 | 0.01 | 9.5 | – | 78.1 | -3.2 | 0 | > 30 | – |
| Cc1ccc(NC(=O)c2cccc(C(F)(F)F)c2)cc1C#Cc1nn(C2CCN(C)CC2)c2ncnc(N)c12 | 0.013 | 0.08 | > 10 | 0 | – | – | – | 0.6 | inhibition in vivo at 40 mg/kg/day (MDA-MB-231 [2]): 90.7%; Activity [3]: -3.1% |
| COc1ccc(C(=O)Nc2ccc(C)c(C#Cc3nn(C4CCN(C)CC4)c4ncnc(N)c34)c2)cc1C(F)(F)F | 0.024 | 0.832 | 2.2 | 0 | – | – | – | – | – |
| Cc1ccc(NC(=O)c2ccc(Cl)c(C(F)(F)F)c2)cc1C#Cc1nn(C[C@H](C)CO)c2ncnc(N)c12 | 0.017 | 0.323 | > 10 | – | – | – | – | > 30 | – |
| Cc1ccc(NC(=O)c2cccc(C(F)(F)F)c2)cc1C#Cc1nn(C[C@H](C)CO)c2ncnc(N)c12 | 0.01 | 0.01 | > 10 | – | 77.3 | -8.2 | 0 | > 30 | – |
| Cc1ccc(C(=O)Nc2cccc(C(F)(F)F)c2)cc1C#Cc1nn(C2CCN(C)CC2)c2ncnc(N)c12 | 0.009 | 0.17 | 7.7 | – | 91.2 | -13.2 | 0 | – | – |
| Cc1ccc(NC(=O)c2cnc(C(C)(C)C)s2)cc1C#Cc1nn(C2CCN(C)CC2)c2ncnc(N)c12 | 0.078 | 0.02 | > 10 | 0 | – | – | – | – | inhibition in vivo at 40 mg/kg/day (MDA-MB-231 [2]): 87%; Activity [3]: -5.3% |
| CCn1nc(C#Cc2cc(C(=O)Nc3ccc(CN4CCN(C)CC4)c(C(F)(F)F)c3)ccc2C)c2c(N)ncnc21 | – | – | – | – | – | – | – | – | Activity [12]: Toxic; Activity [13]: Toxic; Activity [14]: Toxic; Activity [15]: Toxic; Activity [16]: Toxic |
| Cc1ccc(NC(=O)c2cncc(C(F)(F)F)c2)cc1C#Cc1nn(C2CCN(C)CC2)c2ncnc(N)c12 | 0.167 | 0.065 | > 10 | – | – | – | – | – | – |
| Cc1ccc(NC(=O)c2cccc(C(F)(F)F)c2)cc1C#Cc1nn([C@H]2CC[C@H](O)CC2)c2ncnc(N)c12 | – | – | – | – | 89.1 | 3.1 | 0 | – | Activity [9]: 3.5%; inhibition in vivo at 20 mg/kg/day (MDA-MB-231 [10]): 79.6%; mortality at 360 h [11]: 0%; half-life [17]: 4.7 h; AUC(0-t) [18]: 0.96 µg·h/mL; AUC(0-inf) [19]: 0.976 µg·h/mL; Tmax [20]: 6 h; Cmax [21]: 0.128 µg/mL |
| CN1CCC(n2nc(C#Cc3cccc(NC(=O)Nc4cccc(C(F)(F)F)c4)c3)c3c(N)ncnc32)CC1 | 1.35 | 0.557 | 6.2 | – | – | – | – | – | – |
| Cc1ccc(NC(=O)c2cc(Cl)cc(C(F)(F)F)c2)cc1C#Cc1nn(C2CCN(C)CC2)c2ncnc(N)c12 | 0.085 | 0.063 | 2.6 | – | – | – | – | – | – |
